ChEMBL document CHEMBL1158478, “Synthesis and biological evaluation of guanidino compounds endowed with subnanomolar affinity as competitive inhibitors of maize polyamine oxidase” (J Med Chem, 2009)
The source made the active and inactive calls. The rule behind the calls is not given here.

Columns and labels:
Polyamine oxidase 1 = molecular target: T1, Polyamine oxidase 1 (Zea mays, UniProt O64411); assay: Inhibition of maize PAO at pH 6.5 by spectrophotometry-based Dixon plot method
T1 sequence (O64411 whole entry): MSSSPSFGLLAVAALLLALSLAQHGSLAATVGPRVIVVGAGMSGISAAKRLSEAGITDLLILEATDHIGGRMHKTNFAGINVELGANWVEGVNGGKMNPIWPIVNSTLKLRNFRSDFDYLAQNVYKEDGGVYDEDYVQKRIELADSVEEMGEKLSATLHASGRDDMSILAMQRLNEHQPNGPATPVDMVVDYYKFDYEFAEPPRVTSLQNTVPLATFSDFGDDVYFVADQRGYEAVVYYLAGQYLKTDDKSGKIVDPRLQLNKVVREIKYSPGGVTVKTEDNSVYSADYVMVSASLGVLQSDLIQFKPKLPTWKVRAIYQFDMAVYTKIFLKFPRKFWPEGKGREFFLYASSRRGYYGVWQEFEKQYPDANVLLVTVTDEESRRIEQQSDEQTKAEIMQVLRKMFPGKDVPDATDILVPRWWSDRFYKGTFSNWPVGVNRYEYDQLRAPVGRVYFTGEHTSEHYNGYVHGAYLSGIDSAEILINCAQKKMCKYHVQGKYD
Procedure, shortened: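 H₂O₂ was detected by peroxidase-coupled 4-aminoantipyrine/3,5-dichloro-2-hydroxybenzenesulfonate adduct at 515 nm. Ki was obtained by the Dixon method. Mean of three experiments, each in duplicate.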

HeLa [1] = assay: Cytostatic activity in human HeLa cells at 1 uM after 96 hrs by trypan blue assay; type: functional, cell-based
Procedure, shortened: (§1)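 Cells seeded in DMEM with 10% FBS at 2.5 × 10³ cells/well and allowed to adhere. They were then incubated with or without 1 μM compound for 0, 24, 48, 72 and 96 h. Trypan blue exclusion was used: unstained cells were counted twice in a Neubauer chamber, in duplicate, and reported as living cell number (×10⁷). At least three independent runs, with two-way ANOVA against control.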

U-373MG ATCC [2] = assay: Antiproliferative activity against human U373MG cells at 1 uM after 96 hrs by MTT assay; type: functional, cell-based
Procedure, shortened: (§2)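 Cells seeded at 2.5 × 10³ cells/well in DMEM with 10% FBS and allowed to adhere. They were then exposed to the test compound (0.1-10 μM) for 24, 48, 72 and 96 h. MTT reduction was read at 550 nm, and viability was taken as OD treated / OD untreated control × 100. At least three independent experiments, compared by two-way ANOVA.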

HeLa [3] = assay: Antiproliferative activity against human HeLa cells at 1 uM after 72 hrs by MTT assay; type: functional, cell-based; procedure, shortened: as §2
HeLa [4] = assay: Cytostatic activity in human HeLa cells at 1 uM after 48 hrs by trypan blue assay; type: functional, cell-based; procedure, shortened: as §1
U-373MG ATCC [5] = assay: Antiproliferative activity against human U373MG cells at 1 uM after 48 hrs by MTT assay; type: functional, cell-based; procedure, shortened: as §2
U373 MG [6] = assay: Cytostatic activity in human U373MG cells at 1 uM after 72 hrs by trypan blue assay; type: functional, cell-based; conditions: U-373MG ATCC; procedure, shortened: as §1
HeLa [7] = assay: Antiproliferative activity against human HeLa cells at 1 uM after 96 hrs by MTT assay; type: functional, cell-based; procedure, shortened: as §2
U373 MG [8] = assay: Cytostatic activity in human U373MG cells at 1 uM after 48 hrs by trypan blue assay; type: functional, cell-based; conditions: U-373MG ATCC; procedure, shortened: as §1
HeLa [9] = assay: Cytostatic activity in human HeLa cells at 1 uM after 72 hrs by trypan blue assay; type: functional, cell-based; procedure, shortened: as §1
HeLa [10] = assay: Antiproliferative activity against human HeLa cells at 1 uM after 48 hrs by MTT assay; type: functional, cell-based; procedure, shortened: as §2
U-373MG ATCC [11] = assay: Antiproliferative activity against human U373MG cells at 1 uM after 72 hrs by MTT assay; type: functional, cell-based; procedure, shortened: as §2
U-373MG ATCC [12] = assay: Cytotoxicity against human U373MG cells at 10 uM after 24 to 96 hrs by MTT assay; type: functional, cell-based; procedure, shortened: as §2
HeLa [13] = assay: Cytotoxicity against human HeLa cells at 10 uM after 24 to 96 hrs by MTT assay; type: functional, cell-based; procedure, shortened: as §2
U373 MG [14] = assay: Cytostatic activity in human U373MG cells at 1 uM after 96 hrs by trypan blue assay; type: functional, cell-based; conditions: U-373MG ATCC; procedure, shortened: as §1

SMILES	Ki (Polyamine oxidase 1) [nM]	also measured
CC(C)=CCNC(N)=NCCCCN=C(N)N	700	–
CC(C)=CCNC(N)=Nc1ccc(CN)cc1	18000	–
CC(C)=CCN=C(N)NCCCCCCCCNCCCCCCCCN=C(N)NCC=C(C)C	1.7	–
NCCCCCN=C(N)NC/C=C/c1ccccc1	1530	–
C#CCNC(N)=NCCCCCCCCNCCCCCCCCN=C(N)N	0.7	–
CC(C)=CCNC(=N)NCCCCN	15	–
CC(C)=CCNC(=N)NCCCNCCCN	1210	–
NCCCCCCCCN [DIAMINOOCTANE]	300	–
C=CCNC(=N)NCCCCN	130	–
CC(C)=CCNC(=N)NCCCCCN	10	–
COc1cccc(CNC(N)=NCCCCCN)c1	1150	–
NCCCCN=C(N)Nc1ccc(F)cc1	630	–
CC(C)=CCNC(=N)NCCCCCCN	22	–
C=C(C)CCNC(N)=NCCCCCCCCNCCCCCCCCN=C(N)N	0.5	–
C/C=C/CNC(=N)NCCCCCCCCNCCCCCCCCNC(=N)N	1.1	–
N=C(N)NCCCCCCCCNCCCCCCCCNC(=N)NCC1CC1	0.08	Activity (HeLa [1]): Active; Activity (U-373MG ATCC [2]): Active; Activity (HeLa [3]): Active; Activity (HeLa [4]): Active; Activity (U-373MG ATCC [5]): Active; Activity (U373 MG [6]): Active; Activity (HeLa [7]): Active; Activity (U373 MG [8]): Active; Activity (HeLa [9]): Active; Activity (HeLa [10]): Active; Activity (U-373MG ATCC [11]): Active; Activity (U-373MG ATCC [12]): Active; Activity (HeLa [13]): Active; Activity (U373 MG [14]): Active
C#CCNC(=N)NCCCCN	250	–
NC(N)=NCCCCCCCCNCCCCCCCCN=C(N)NCc1ccccc1	1	–
CC(C)=CCNC(N)=NCCCCCCCCNCCCCCCCCN=C(N)N	3	–
N=C(NCCCCCN)NCCC1CCCCC1	1720	–
NCCCCCN=C(N)NCC1CC1	2580	–
N=C(N)NCCCCN [AGMATINE]	3000	–
CC(C)=CCN=C(N)NCCCCN=C(N)NCC=C(C)C	1500	–
N=C(N)NCCCCCCCCNCCCCCCCCNC(=N)N [IMINOCTADIENE]	7.5	–
